Laboratory results: ChEMBL document CHEMBL5058577, “EUbOPEN Chemogenomics Library 2 (Multiplex)” (2022)

Test system: HEK-293T
Assay: Multiplex assay against HEK293T
Format: toxicity, cell-based
Conditions: human
Procedure, shortened: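 Per cents of healthy-nucleus cells form the tubulin, mitochondrial-mass and membrane-permeability phenotype values. Live cells were stained at seeding with Hoechst33342, BioTracker Green Microtubule Cytoskeleton Dye, MitoTracker Red and Annexin V Alexa Fluor 680. After compound addition they were imaged on a CQ1 microscope at 37°C and 5% CO2, and CellPathfinder machine-learning gating split them into Hoechst high-intensity objects or normal cells, normal cells into healthy, pyknosed or fragmented nuclei, and pyknosed cells into mitotic or apoptotic.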

[1] = 12 h, 1 µM, compound concentration 1 uM, replicate 1
[2] = 12 h, 1 µM, compound concentration 1 uM, replicate 2
[3] = 12 h, 10 µM, compound concentration 10 uM, replicate 1
[4] = 12 h, 10 µM, compound concentration 10 uM, replicate 2
[5] = 24 h, 1 µM, compound concentration 1 uM, replicate 1
[6] = 24 h, 1 µM, compound concentration 1 uM, replicate 2
[7] = 24 h, 10 µM, compound concentration 10 uM, replicate 1
[8] = 24 h, 10 µM, compound concentration 10 uM, replicate 2
[9] = 48 h, 1 µM, compound concentration 1 uM, replicate 1
[10] = 48 h, 1 µM, compound concentration 1 uM, replicate 2
[11] = 48 h, 10 µM, compound concentration 10 uM, replicate 1
[12] = 48 h, 10 µM, compound concentration 10 uM, replicate 2

## CCOc1c2c(c(OCC)c3ncccc13)CN(c1ccc(CS(=O)(=O)NC(=O)Cc3ccccc3OC)cc1C)C2=O
[1]
  Population Apoptotic (%): 33%
  Population Fragmented Nuclei (%): 3%
  Population Healthy Nuclei (%): 81%
  Population Hoechst High Intensity Objects (%): 6%
  Population Membrane Permeable-Phenotype (%): 0%
  Population Mitochondria Different-Phenotype (%): 43%
  Population Mitotic Cells (%): 66%
  Population Normal (%): 93%
  Population Pyknosed Nuclei (%): 14%
  Population Tubulin-Different-Phenotype (%): 31%
  Total Cell Count: 356
[2]
  Population Apoptotic (%): 35%
  Population Fragmented Nuclei (%): 5%
  Population Healthy Nuclei (%): 82%
  Population Hoechst High Intensity Objects (%): 5%
  Population Mitochondria Different-Phenotype (%): 54%
  Population Mitotic Cells (%): 64%
  Population Normal (%): 94%
  Population Pyknosed Nuclei (%): 12%
  Population Tubulin-Different-Phenotype (%): 16%
  Total Cell Count: 355
[3]
  Population Apoptotic (%): 45%
  Population Fragmented Nuclei (%): 9%
  Population Healthy Nuclei (%): 78%
  Population Hoechst High Intensity Objects (%): 4%
  Population Membrane Permeable-Phenotype (%): 0%
  Population Mitochondria Different-Phenotype (%): 49%
  Population Mitotic Cells (%): 54%
  Population Normal (%): 95%
  Population Pyknosed Nuclei (%): 12%
  Population Tubulin-Different-Phenotype (%): 34%
  Total Cell Count: 367
[4]
  Population Apoptotic (%): 53%
  Population Fragmented Nuclei (%): 7%
  Population Healthy Nuclei (%): 76%
  Population Hoechst High Intensity Objects (%): 9%
  Population Mitochondria Different-Phenotype (%): 72%
  Population Mitotic Cells (%): 46%
  Population Normal (%): 90%
  Population Pyknosed Nuclei (%): 16%
  Population Tubulin-Different-Phenotype (%): 29%
  Total Cell Count: 362
[5]
  Population Apoptotic (%): 35%
  Population Fragmented Nuclei (%): 11%
  Population Healthy Nuclei (%): 73%
  Population Hoechst High Intensity Objects (%): 5%
  Population Membrane Permeable-Phenotype (%): 0%
  Population Mitochondria Different-Phenotype (%): 28%
  Population Mitotic Cells (%): 64%
  Population Normal (%): 94%
  Population Pyknosed Nuclei (%): 14%
  Population Tubulin-Different-Phenotype (%): 20%
  Total Cell Count: 462
[6]
  Population Apoptotic (%): 27%
  Population Fragmented Nuclei (%): 5%
  Population Healthy Nuclei (%): 85%
  Population Hoechst High Intensity Objects (%): 3%
  Population Mitochondria Different-Phenotype (%): 27%
  Population Mitotic Cells (%): 72%
  Population Normal (%): 96%
  Population Pyknosed Nuclei (%): 8%
  Population Tubulin-Different-Phenotype (%): 10%
  Total Cell Count: 473
[7]
  Population Apoptotic (%): 18%
  Population Fragmented Nuclei (%): 10%
  Population Healthy Nuclei (%): 75%
  Population Hoechst High Intensity Objects (%): 4%
  Population Membrane Permeable-Phenotype (%): 0%
  Population Mitochondria Different-Phenotype (%): 36%
  Population Mitotic Cells (%): 81%
  Population Normal (%): 95%
  Population Pyknosed Nuclei (%): 14%
  Population Tubulin-Different-Phenotype (%): 28%
  Total Cell Count: 446
[8]
  Population Apoptotic (%): 32%
  Population Fragmented Nuclei (%): 8%
  Population Healthy Nuclei (%): 82%
  Population Hoechst High Intensity Objects (%): 8%
  Population Membrane Permeable-Phenotype (%): 1%
  Population Mitochondria Different-Phenotype (%): 49%
  Population Mitotic Cells (%): 67%
  Population Normal (%): 91%
  Population Pyknosed Nuclei (%): 9%
  Population Tubulin-Different-Phenotype (%): 17%
  Total Cell Count: 481
[9]
  Population Apoptotic (%): 29%
  Population Fragmented Nuclei (%): 13%
  Population Healthy Nuclei (%): 79%
  Population Hoechst High Intensity Objects (%): 3%
  Population Membrane Permeable-Phenotype (%): 0%
  Population Mitochondria Different-Phenotype (%): 20%
  Population Mitotic Cells (%): 70%
  Population Normal (%): 96%
  Population Pyknosed Nuclei (%): 6%
  Population Tubulin-Different-Phenotype (%): 13%
  Total Cell Count: 822
[10]
  Population Apoptotic (%): 33%
  Population Fragmented Nuclei (%): 11%
  Population Healthy Nuclei (%): 83%
  Population Hoechst High Intensity Objects (%): 1%
  Population Mitochondria Different-Phenotype (%): 14%
  Population Mitotic Cells (%): 66%
  Population Normal (%): 98%
  Population Pyknosed Nuclei (%): 5%
  Population Tubulin-Different-Phenotype (%): 7%
  Total Cell Count: 770
[11]
  Population Apoptotic (%): 41%
  Population Fragmented Nuclei (%): 13%
  Population Healthy Nuclei (%): 78%
  Population Hoechst High Intensity Objects (%): 4%
  Population Membrane Permeable-Phenotype (%): 1%
  Population Mitochondria Different-Phenotype (%): 32%
  Population Mitotic Cells (%): 58%
  Population Normal (%): 95%
  Population Pyknosed Nuclei (%): 8%
  Population Tubulin-Different-Phenotype (%): 16%
  Total Cell Count: 631
[12]
  Population Apoptotic (%): 33%
  Population Fragmented Nuclei (%): 12%
  Population Healthy Nuclei (%): 81%
  Population Hoechst High Intensity Objects (%): 3%
  Population Membrane Permeable-Phenotype (%): 0%
  Population Mitochondria Different-Phenotype (%): 22%
  Population Mitotic Cells (%): 66%
  Population Normal (%): 96%
  Population Pyknosed Nuclei (%): 6%
  Population Tubulin-Different-Phenotype (%): 11%
  Total Cell Count: 724
